# Screening results as filed in PubChem.
# T cruzi inh = blocks replication of Trypanosoma cruzi; T. cruzi beta-gal in NIH3T3, luminescence, 90 h; 1.4% of 300,000 active; inhibition, % (test concentration not listed);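 active = mean inhibition across valid replicates above about 55%, limit read from the data; inconclusive = mean below that limit but half or more replicates reach it; inactive = mean below it, under half of replicates reach it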;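 note: signal also drops with host cell toxicity which is not excluded here; 0% = plate median of DMSO wells and 100% = zero luminescence signal; higher percent means less beta-gal luminescence so fewer parasites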
#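 Incubation – ≥90 h infection period, 3 h prior cell attachment · System – NIH/3T3 fibroblasts plus reporter T. cruzi · Doses – compound pinned at 50 nL/well, DMSO · Read-out basis – percent inhibition of parasite-derived β-gal signal · Signal – luminescent β-galactosidase signal after 60 min lysis · Also added – 5000 T. cruzi trypomastigotes/well · Medium – Low-serum DMEM with 2% FBS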
# HSF1 activator = increases HSF-1 driven luciferase reporter signal; NIH3T3-HGL HSF-1 luciferase reporter, MG132, 8 h; 100% = twice DMSO control signal; activation, % at 9 µM; 1.7% of 300,000 active; AID 504408;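 active = mean replicate activation of at least 50% with a set share of replicates each reaching 50%; inconclusive = only one of those two conditions met; inactive = mean below 50% and too few replicates reaching it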;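 note: 0% = median of the neutral control wells and 100% = twice that signal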
# HSF1 inhib = HSF1 inhibition. NIH3T3-HGL HSE-luciferase, MG132-induced, luminescence 8 h; active compounds read low. activity change, negative = inhibition, % at 7.5 µM (by protocol). 0.77% of 300,000 active;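 active = more than half of replicate wells show activity change below -50%, luminescence cut by over half; inconclusive = some wells, but at most half, below -50%; inactive = no replicate well below -50%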;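 note: luciferase reports HSF-1 transcriptional activity via heat shock element; 0% = median of DMSO wells and -100% = zero luminescence signal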
# HIF act = HIF pathway transcriptional activation; U2OS HRE-luciferase reporter, luminescence; normalized: DMSO 0%, desferrioxamine 100%; activation, % at 7.5 µM (by protocol); 0.32% of 300,000 active; AID 1910;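 active = mean activation of at least 10% of the iron chelator positive control signal, with at least half of replicates also reaching 10%; inconclusive = mean and replicate majority disagree about reaching 10%; inactive = mean and most replicates under 10%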
# Calb FLC = C. albicans growth modulation with fluconazole | 0.57% of 300,000 active | growth inhibition, % (no concentration beside the values) | C. albicans CaCi-2 + fluconazole, Alamar Blue growth, 48 h | AID 1979;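 active = growth inhibition above about 58% in most replicates, limit read from the data, passing the limit was not always enough; inconclusive = exactly half the replicates above a set limit; inactive = most replicates below a set limit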;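 note: all wells also contain fluconazole at 8 µg/ml as a sub-toxic cotreatment; 0% = median of DMSO wells and 100% = median of geldanamycin control wells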
# The depositor's hits bear a star; ? = inconclusive; . = no result given. Only some compounds are listed: those with a hit (about 4.4% of all), similar ones and a draw of the others.
SMILES,T cruzi inh,HSF1 activator,HSF1 inhib,HIF act,Calb FLC
O=c1[nH][nH]c(C(F)(F)F)c1C=NCc1cccc(Cl)c1,6,-6,-10,-1,-4
NC(=O)c1sc2nccc(Nc3ccccc3)c2c1N,25,-22,-20,11*,9
Cc1ccnc(NS(=O)(=O)c2ccc(NC(=O)COc3ccccc3)cc2)n1,-16,-91,-88*,-7,14
CCCCN(CCCC)CCNC(=O)c1cn(C)c2ccc(S(=O)(=O)N3CCCC3)cc2c1=O,-10,12,-14,0,4
CN1CCN(NC(=O)/C=C/c2ccc(Br)cc2)CC1,24,82*,40,2,-2
C=C1SC(Nc2c(C)cccc2C)=NC12CCCCC2,64*,0,7,0,1
O=C(/C=C/c1ccccc1)Nc1nc(-c2ccncc2)cs1,66*,28,5,2,5
Cc1[nH]c(N=Nc2ccccc2)nc1N=Nc1ccccc1,65*,30,11,4,-3
COc1ccc(-c2csc3nc(-c4cccnc4)nc(N4CCC(C(N)=O)CC4)c23)cc1OC,24,-3,9,0,27
CC(=O)Nc1ccc(C(=O)NNC(=O)c2cc([N+](=O)[O-])cc([N+](=O)[O-])c2)cc1,3,10,-5,1,10
c1csc(CSc2nc3ccccc3s2)c1,-9,56*,31,2,-12
COc1ccc(CC(C)N2CCN(Cc3ccccc3)CC2)c(OC)c1 (stereo not given),61*,-12,-14,0,11
O=C(COc1ccccc1)Nc1ccc(S(=O)(=O)Nc2ncccn2)cc1,-11,-6,-7,0,0
Cc1ccc(/C=C(/C#N)c2nc(CCN3C(=O)c4ccccc4C3=O)cs2)cc1,7,-65,-53*,0,35
CC(=O)N1N=C(c2ccc(C)cc2)OC1c1ccc(Br)cc1 (stereo not given),2,57*,37,3,-1
O=C(c1ccc(-c2ccccc2Cl)o1)N1CCN(S(=O)(=O)c2cccs2)CC1,5,16,15,2,4
Nc1ccccc1C(O)(Cc1ccccc1)c1ccccc1 (stereo not given),2,19,-5,2,-6
Fc1ccc(N2CCN(c3ncnc4c3nnn4Cc3ccccc3Cl)CC2)cc1,63*,-9,-2,0,10
O=C(c1ccc(Cl)cc1Cl)C1(n2cncn2)Oc2ccccc2C1O (stereo not given),55*,16,10,0,-21
C=CCOc1c(Br)cc(CNc2ccc(NC(=O)C(C)C)c(OC)c2)cc1OC,43,19,4,0,40
O=[N+]([O-])c1ccc(N2CCCCCC2)c([N+](=O)[O-])c1,3,77*,20,0,-4
CCN1CCN(c2ccc(S(=O)(=O)N3CCCCC3)cc2NC(=O)c2ccc(F)cc2)CC1,38,-7,-2,0,-9
CCCn1c(SCC(=O)O)nc2ccccc21,1,0,2,0,-3
Cc1ccc(N=CC2=C(O)CC(c3ccco3)CC2=O)cc1 (stereo not given),-4,72*,63,1,-1
CCOC(=O)CSc1cc(C(F)(F)F)nc(-c2ccccn2)n1,-9,18,1,0,7
SMILES,T cruzi inh,HSF1 activator,HSF1 inhib,HIF act,Calb FLC
N=c1oc2cc(O)ccc2cc1C(=O)Nc1ccc(Cl)cc1,6,17,-7,-1,0
COc1ccc(N(CC(=O)N2CCOCC2)S(C)(=O)=O)cc1Cl,?,3,1,2,1
COc1ccc(C/C(=N\O)c2ccc(OC)cc2)cc1,12,53*,35,1,-11
CC1(C)Cc2c(C#N)c(NCc3ccco3)nc(-c3ccco3)c2CO1,3,4,-4,0,9
O=C(Nc1ncc(Cc2cc(Cl)ccc2Cl)s1)c1ccc([N+](=O)[O-])cc1,57*,21,1,0,-2
CC(=O)c1ccc(N2CCN(C(=O)CCS(=O)(=O)c3ccc4c(c3)CCN4C(C)=O)CC2)cc1,-10,-7,-8,1,24
O=C(O)CCCNC(=O)/C(=C\c1ccc(Cl)cc1)NC(=O)c1ccccc1Br,-11,10,-7,0,0
N#CC(C(=O)OC1CCCCC1)c1nc2ccccc2nc1N1CCCCC1 (stereo not given),67*,5,-4,0,-8
Clc1ccccc1Nc1nc(-c2ccncc2)nc2ccccc12,40,-17,-7,0,-3
CCc1ccc(NC(=O)c2cnc(N3CCN(c4ccccn4)CC3)c3ccccc23)cc1,60*,.,.,1,0
CC(=O)N/C(N)=N/c1nc2cc([N+](=O)[O-])ccc2o1,-5,72*,23,1,9
COC(=O)C(C(=O)OC)C(C[N+](=O)[O-])c1ccc(O)c(OC)c1 (stereo not given),4,-11,-2,-1,-4
O=C(NN=Cc1cc(Cl)ccc1[N+](=O)[O-])c1cccc2ccccc12,.,-12,-12,.,.
Cc1sc2ncnc(N3CCC(C(=O)N(C)CC(=O)Nc4ccccc4Cl)CC3)c2c1C,4,-13,-13,0,5
O=C(CSc1nc(Nc2ccccc2)nc(N2CCOCC2)n1)Nc1cccc([N+](=O)[O-])c1,46,17,18,0,6
Cc1cnccc1CN(C)Cc1cn(C)nc1-c1ccc(Oc2ccccc2)cc1,70*,9,0,0,3
CCOC(=O)C(C)Sc1ccc2nnc(CCNS(=O)(=O)c3ccccc3)n2n1 (stereo not given),-3,-8,0,1,-3
C/C(=N\Nc1cc(N2CCCCC2)nc(C)n1)c1ccc(Br)cc1,72*,42,3,3,0
O=C(CSc1nncc2ccccc12)Nc1cccc(O)c1,-17,67*,28,0,-8
COc1ccc(NCC(=O)N/N=C/C(C)c2ccccc2)cc1 (stereo not given),5,-4,-8,0,-24
Cc1csc(Cn2c(CN(C)C)nc3ccccc3c2=O)n1,-2,5,6,0,11
COc1ccccc1N1CCN(S(=O)(=O)CCNC(=O)c2ccc(Br)o2)CC1,-1,-12,-12,0,0
CC(C)(C)Nc1nc2cc([N+](=O)[O-])ccc2o1,8,7,4,1,-14
CCn1c(SCC(=O)O)nnc1-c1cccnc1,-11,0,-8,0,7
Fc1ccc(OCc2nnc(-c3ccccc3Br)o2)c(Cl)c1,16,68*,28,4,3
C/[N+]([O-])=C\C1C(=O)CC(C)(C)CC1=O,-15,-63,-55*,0,-3
CC(c1ccccc1)N1CCN(C(=O)CCl)CC1 (stereo not given),1,-94,-94*,-1,-14
CC(C)(C)CN1CCN(CC#Cc2ccccc2)CC1CCO (stereo not given),-12,26,-2,-15,-4
CCc1ccc(C(=O)OCC(=O)N(CCOC)c2c(N)n(Cc3ccccc3)c(=O)[nH]c2=O)cc1,-2,-3,3,1,.
